Where two headings read alike, the source gives them in different places.
What was measured:
H838 tumor cell line = H838 tumor cell line ref 23 (Ho et al., Biomed. Pharmacother. 2014); cited from earlier work
[1] = metabolite identification/biotransformation, rat liver microsomes; type: in vitro ADME
AsPC-1 [2] = conditions: read-out: IC50 reported in the lit.; AsPC-1 (48 h), ATCC, SRB assay ref 2f; cited from earlier work
H441 [3] = assay: in vitro cytotoxicity assay; type: cell-based; conditions: Homo sapiens, NCI-H441, 72 h, read-out: IC50 (72 h)
Outline: (§1)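 Cells grown in medium with 10% FBS and exposed to test compound for 72 h. Viability read by MTS or MTT stain, and IC50 derived from the readings.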

MDA-MB-231 = conditions: read-out: IC50 reported in the lit.; natural product, MDA-MB-231 (CCRC-60425) ref 1; cited from earlier work
[4] = test system: panel of human tumor cell lines; assay: panel of human tumor cell lines in vitro; type: cell-based
Outline: as §1

A549 [5] = conditions: read-out: IC50 reported in the lit.; A549 (12 h), KMUH ref 2c; cited from earlier work
[6] = mouse pharmacokinetic study; type: in vivo; conditions: male, Balb/C, whole blood, 50 mg/kg
Hep3B = conditions: 5% FBS, 48 h incubation, SRB stain ref 2a; cited from earlier work
Hep 3B tumor model = conditions: initial tumor sizes 50–70 mm^3 ref 2a, 19; cited from earlier work
H441 [7] = conditions: read-out: IC50 reported in the lit.; H441, KMUH ref 2c; cited from earlier work
HepG2 [8] = conditions: HepG2, 5% FBS, 48 h incubation, SRB stain ref 2a; cited from earlier work
AsPC-1 [9] = assay: in vitro cytotoxicity assay; type: cell-based; conditions: Homo sapiens, ASPC1, 48 h
A549 [10] = assay: in vitro cytotoxicity assay; type: cell-based, human
[11] = metabolite identification/biotransformation, human liver microsomes; type: in vitro ADME
[12] = test system: A549 subcutaneous xenografts; conditions: NOD/SCID mice, 2 weeks of oral 30 and 60 mg/kg ref 18; cited from earlier work
HepG2 [13] = assay: in vitro cytotoxicity assay; type: cell-based; conditions: Homo sapiens, HepG2, 72 h, read-out: IC50 (72 h)
Outline: as §1

PANC-1 [14] = conditions: read-out: IC50 reported in the lit.; PANC-1 (48 h), ATCC, SRB assay ref 2f; cited from earlier work
[15] = test system: Hep 3B HCC tumor xenografts; assay: in vivo antitumor activity, subcutaneous Hep3B HCC xenograft in NSG mice; set-up: species or system mouse; conditions: female NSG mice, 50 mg/kg ip daily for 14 days
Outline: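 Hep 3B hepatocellular carcinoma xenograft in mice, dosed per schedule. Paclitaxel positive control given iv at 24 mg/kg qd×5. Tumor growth inhibition, body weight and signs of toxicity monitored. Error given as SE computed from the average deviation.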

[16] = metabolite identification/biotransformation, mouse liver microsomes; type: in vitro ADME; conditions: 1 mg/ml protein, 5 µM drug, 1 mM NADPH, 37 °C
PANC-1 [17] = assay: in vitro cytotoxicity assay; type: cell-based; conditions: Homo sapiens, PANC-1, 48 h
LNCaP = conditions: read-out: IC50 reported in the lit.; natural product, LNCaP (CCRC-60088) ref 1; cited from earlier work

SMILES: COC1=C(OC)[C@H](O)[C@H](C/C=C(\C)CC/C=C(\C)CCC=C(C)C)[C@@H](C)C1=O [Compound 1, Antroquinonol A]
- IC50 (H838 tumor cell line): ~3 µM
- biotransformation in liver microsomes [1]: rapidly converted to a major metabolite
- IC50 (AsPC-1 [2]): 20 µM
- IC50 (H441 [3]): > 25 µM
- IC50 (MDA-MB-231): 2.6 ± 0.05 µM
- fold less cytotoxic than reported for the natural product ([4]; cell lines of Table 1 except A549): 3–70 fold
- cytotoxicity in tumor cell line panel ([4]; panel of Table 1): only micromolar activity
- IC50 (A549 [5]): 25 µM
- AUC(0-t) ([6]; ip): 2.29 ± 0.142 µM·h
- Cmax ([6]; ip): 457 ± 45 nM
- Tmax ([6]; ip): 4 ± 3 h
- AUC(0-t) ([6]; po): 0.266 ± 0.088 µM·h
- Cmax ([6]; po): 79 ± 52 nM
- Tmax ([6]; po): 2 ± 1 h
- GI50 (Hep3B): > 30 µM
- antitumor activity reported in the literature (Hep 3B tumor model): statistically significant antitumor activity
- IC50 (H441 [7]): 25 µM
- GI50 (HepG2 [8]): 0.22 µM
- IC50 (AsPC-1 [9]): > 25 µM
- fold more potent than previously reported (A549 [10]; A549): ~4 fold
- IC50 (A549 [10]; Homo sapiens, A549, 12 h, A549 (12 h) (ATCC), 1 triplicate, 15 duplicate): 6.7 ± 2.5 µM
- biotransformation in liver microsomes [11]: rapidly converted to a major metabolite
- antitumor effect reported [12]: tumor growth suppression
- IC50 (HepG2 [13]): > 25 µM
- IC50 (PANC-1 [14]): 19 µM
- tolerability [15]: generally well-tolerated with no overt signs of toxicity
- weight loss [15]: ~4%
- biotransformation in liver microsomes [16]: rapidly converted to a major metabolite
- IC50 (PANC-1 [17]): > 25 µM
- IC50 (LNCaP): 6.1 ± 0.07 µM

From PMC4827469 (ACS Central Science, 2015)
